Laboratory results from ChEMBL document CHEMBL3286341, “Novel, potent and selective 17β-hydroxysteroid dehydrogenase type 2 inhibitors as potential therapeutics for osteoporosis with dual human and mouse activities” (Eur J Med Chem, 2014).
Calls of active or inactive are those of the source. The rule behind the calls is not given here.

Tests used:
[1] = target: Estrogen receptor beta (Homo sapiens) (UniProt Q92731); experiment: Displacement of [3H]-estradiol from recombinant human estrogen receptor-beta by liquid scintillation counting analysis relative to estradiol
Outline: (§1)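 Competitive binding with [³H]-E2; compounds in DMSO at 5% final. Non-specific binding was set with unlabeled E2 at 100-fold the tracer: 300 nM for ERα, 1000 nM for ERβ. Bound complexes were captured on hydroxyapatite and counted by liquid scintillation. Concentrations displacing 50% were read from sigmoidal curves, with E2 run in each experiment. RBA[%] = IC50(E2)/IC50(compound) × 100.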

[2] = target: T1, Estrogen receptor (Homo sapiens) (UniProt P03372); experiment: Displacement of [3H]-estradiol from recombinant human estrogen receptor-alpha by liquid scintillation counting analysis relative to estradiol; outline: as §1
T1 sequence (whole entry): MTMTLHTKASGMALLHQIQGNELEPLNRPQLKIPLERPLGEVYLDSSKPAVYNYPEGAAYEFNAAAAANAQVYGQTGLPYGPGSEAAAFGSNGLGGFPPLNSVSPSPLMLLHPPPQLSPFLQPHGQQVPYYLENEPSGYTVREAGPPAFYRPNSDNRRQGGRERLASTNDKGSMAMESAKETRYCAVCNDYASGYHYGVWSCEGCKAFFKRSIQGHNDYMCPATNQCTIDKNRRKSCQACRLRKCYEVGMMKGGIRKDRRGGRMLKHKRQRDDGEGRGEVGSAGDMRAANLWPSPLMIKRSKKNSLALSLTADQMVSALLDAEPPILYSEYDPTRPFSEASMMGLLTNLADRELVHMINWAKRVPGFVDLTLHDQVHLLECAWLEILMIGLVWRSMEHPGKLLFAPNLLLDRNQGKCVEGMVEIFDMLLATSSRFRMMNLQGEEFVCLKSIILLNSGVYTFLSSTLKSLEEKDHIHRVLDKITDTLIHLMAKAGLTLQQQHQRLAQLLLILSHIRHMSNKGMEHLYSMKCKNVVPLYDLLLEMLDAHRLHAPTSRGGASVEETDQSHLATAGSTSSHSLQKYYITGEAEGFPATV

[3] = target: T2, 17-beta-hydroxysteroid dehydrogenase type 1 (Homo sapiens) (UniProt P14061); experiment: Inhibition of human placental 17beta-HSD1 cytosolic fraction using tritiated estrone as substrate assessed as formation of estradiol at 1 uM by HPLC analysis relative to control
T2 sequence (whole entry): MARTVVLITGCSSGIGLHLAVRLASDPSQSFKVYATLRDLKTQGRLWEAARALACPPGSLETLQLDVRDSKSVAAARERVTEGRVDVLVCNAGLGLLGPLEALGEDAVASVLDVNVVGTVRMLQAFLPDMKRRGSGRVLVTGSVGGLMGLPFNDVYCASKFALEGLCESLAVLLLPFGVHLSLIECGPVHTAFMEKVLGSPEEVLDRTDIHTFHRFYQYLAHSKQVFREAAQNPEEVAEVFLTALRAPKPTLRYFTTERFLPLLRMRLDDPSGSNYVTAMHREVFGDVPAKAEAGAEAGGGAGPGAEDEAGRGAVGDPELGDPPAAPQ
Outline: (§2)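 Cytosolic fraction from placenta served as the enzyme source, incubated with tritiated E1 (500 nM final), NADH cofactor and test compound. E1 and E2 were separated by HPLC and the labeled species quantified. Mean of three determinations.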

[4] = target: T3, 17-beta-hydroxysteroid dehydrogenase type 2 (Homo sapiens, UniProt P37059); experiment: Inhibition of human placental 17beta-HSD2 microsomal fraction using tritiated estradiol as substrate assessed as formation of estrone by HPLC analysis
T3 sequence (P37059 whole entry): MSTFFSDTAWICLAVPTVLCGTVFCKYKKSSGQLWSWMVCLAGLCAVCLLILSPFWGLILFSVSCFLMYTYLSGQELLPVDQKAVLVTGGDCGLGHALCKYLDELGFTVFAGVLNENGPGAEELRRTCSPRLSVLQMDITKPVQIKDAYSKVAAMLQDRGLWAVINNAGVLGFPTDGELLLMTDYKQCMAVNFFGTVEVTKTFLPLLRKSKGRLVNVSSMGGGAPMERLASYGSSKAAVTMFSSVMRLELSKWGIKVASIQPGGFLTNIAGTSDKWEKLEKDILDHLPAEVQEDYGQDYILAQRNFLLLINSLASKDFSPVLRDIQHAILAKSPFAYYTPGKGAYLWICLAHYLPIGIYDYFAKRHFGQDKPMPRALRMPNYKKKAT
Outline: (§3)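 Placental microsomes were incubated with tritiated E2 (500 nM final) plus NAD⁺ cofactor and test compound. Labeled E2 and E1 were separated by HPLC and quantified. Mean of three determinations, standard deviation below 20%.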

Homo sapiens = species on record: Homo sapiens; experiment: Selectivity factor, ratio of IC50 for human placental 17beta-HSD1 cytosolic fraction to IC50 for placental 17beta-HSD2 microsomal fraction
Outline: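 Selectivity factor calculated as IC50(h17β-HSD1)/IC50(h17β-HSD2), both IC50 values taken from the placental cytosolic and microsomal radiolabel HPLC assays.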

[5] = target: T4, Estradiol 17-beta-dehydrogenase 2 (Mus musculus) (UniProt P51658); experiment: Inhibition of mouse liver 17beta-HSD2 microsomal fraction using tritiated estradiol as substrate assessed as formation of estrone at 1 uM by HPLC analysis relative to control
T4 sequence (whole entry): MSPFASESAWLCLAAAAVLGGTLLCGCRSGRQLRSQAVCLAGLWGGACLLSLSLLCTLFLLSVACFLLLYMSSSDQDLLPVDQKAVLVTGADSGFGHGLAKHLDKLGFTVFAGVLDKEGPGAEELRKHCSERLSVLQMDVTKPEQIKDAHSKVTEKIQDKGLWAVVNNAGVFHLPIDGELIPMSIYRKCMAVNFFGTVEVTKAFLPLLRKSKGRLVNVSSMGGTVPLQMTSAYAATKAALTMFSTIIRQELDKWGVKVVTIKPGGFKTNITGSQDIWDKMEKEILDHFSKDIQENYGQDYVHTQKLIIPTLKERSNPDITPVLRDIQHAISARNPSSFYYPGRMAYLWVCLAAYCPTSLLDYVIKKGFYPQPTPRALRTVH
Outline: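 Mouse liver microsomes were used, following the same procedure as the human type 2 assay: tritiated E2 at 500 nM with NAD⁺, and E1 formation quantified after HPLC separation.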

[6] = target: T5, 17-beta-hydroxysteroid dehydrogenase type 2 (Homo sapiens) (UniProt P37059); experiment: Inhibition of human placental 17beta-HSD2 microsomal fraction using tritiated estradiol as substrate assessed as formation of estrone at 1 uM by HPLC analysis relative to control; outline: as §3
T5 sequence (whole entry): T3 sequence (P37059 whole entry)

[7] = target: T6, 17-beta-hydroxysteroid dehydrogenase type 1 (Homo sapiens, UniProt P14061); experiment: Inhibition of human placental 17beta-HSD1 cytosolic fraction using tritiated estrone as substrate assessed as formation of estradiol by HPLC analysis; outline: as §2
T6 sequence (P14061 whole entry): T2 sequence (whole entry)

Chain of Estrogen receptor beta (Homo sapiens) (Q92731 whole entry): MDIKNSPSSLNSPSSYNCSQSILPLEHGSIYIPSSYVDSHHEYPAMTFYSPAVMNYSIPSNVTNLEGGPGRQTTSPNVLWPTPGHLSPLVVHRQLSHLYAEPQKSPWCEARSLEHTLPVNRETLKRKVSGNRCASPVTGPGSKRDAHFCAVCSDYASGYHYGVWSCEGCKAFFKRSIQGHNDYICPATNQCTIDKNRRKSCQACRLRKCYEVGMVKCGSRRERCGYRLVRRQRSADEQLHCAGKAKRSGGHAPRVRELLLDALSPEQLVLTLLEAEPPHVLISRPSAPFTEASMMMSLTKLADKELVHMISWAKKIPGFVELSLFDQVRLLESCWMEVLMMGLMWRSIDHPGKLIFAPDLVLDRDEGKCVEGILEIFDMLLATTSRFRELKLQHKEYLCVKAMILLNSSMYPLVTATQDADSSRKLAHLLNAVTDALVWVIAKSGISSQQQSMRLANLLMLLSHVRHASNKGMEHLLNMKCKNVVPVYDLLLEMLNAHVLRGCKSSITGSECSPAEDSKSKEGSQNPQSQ

RBA [1] [%] | RBA [2] [%] | inhibition [3] | IC50 [4] [nM] | Ratio IC50 (Homo sapiens) | inhibition [5] | inhibition [6] [%] | IC50 [7] [nM] | Compound
< 0.1 | < 0.1 |  |  |  |  |  |  | COc1cccc(-c2csc(C(=O)N(C)c3cccc(OC)c3)c2)c1
 |  | 29% | 362 | 7 | 42% | 74 | 2490 | CN(C(=O)c1cc(-c2cccc(O)c2)sc1-c1cccc(O)c1)c1cccc(O)c1
 |  | inactive |  |  | 12% | 17 |  | COc1cccc(CC(=O)c2ccc(-c3cccc(OC)c3)s2)c1
 |  | 54% | 357 | 1 | 42% | 73 | 336 | CC(C)(C(=O)c1ccc(-c2cccc(O)c2)s1)c1cccc(O)c1
 |  |  |  | 14 | 16% |  |  | CN(Cc1cccc(O)c1)C(=O)c1ccc(-c2cccc(O)c2)s1
 |  | 43% |  |  | inactive | 37 |  | O=C(Cc1cccc(O)c1)c1ccc(-c2cccc(O)c2)s1
 |  |  |  | 2 | inactive |  |  | Cc1cc(-c2cccc(O)c2)sc1-c1cccc(O)c1
 |  | inactive |  | 73 |  |  |  | COc1cccc(-c2ccc(C(=O)N(C)Cc3cccc(O)c3)s2)c1F
< 0.1 | < 0.1 |  |  | 2 | inactive |  |  | Oc1cccc(-c2cc(-c3cccc(O)c3)c(-c3cccc(O)c3)s2)c1
 |  | inactive |  | > 250 | 26% |  | > 10000 | COc1cccc(CN(C)C(=O)c2ccc(-c3cccc(OC)c3)s2)c1
